Source: article PMC3759693 (Genes & Development, 2013)
Each block holds one compound with its values, some of them ahead of it.

Legend:
[1] = tested on: PARG-dependent PAR hydrolysis; test: PAR at DNA damage sites after laser microirradiation; type: cell-based; conditions: 10 μM GLTN; Supplemental Fig. 7C
[2] = tested on: recruitment of NBS1 R28A mutant to DNA damage sites; test: Laser microirradiation, relocation of NBS1 R28A-GFP in MEFs; type: cell-based, mouse; conditions: wild-type MEFs
Outline: (§1)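 U2OS cells or MEFs (wild-type or knockout) on glass-bottomed dishes expressed GFP-fused proteins or mutants. Microirradiation used an equal laser pulse energy and exposure time for every cell, with live imaging. Where used, 100 nM olaparib, 10 μM GLTN or 10 μM wortmannin was added 1 h before irradiation. GFP intensity at the laser line was quantified; normalized curves from 50 cells over three experiments were averaged, ± SD.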

[3] = tested on: recruitment of NBS1 to DNA damage sites; test: Laser microirradiation, relocation of NBS1-GFP in MEFs; type: cell-based, mouse; conditions: 100 nM olaparib 1 h before laser microirradiation
Outline: as §1

[4] = tested on: in vivo interaction between PAR and PNKP, APTX, Ligase4, XRCC1, NBS1; test: Co-IP of PAR with FHA/BRCT domain-containing proteins after IR; type: cell-based; conditions: olaparib pretreatment
Outline: (§2)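 U2OS cells were given 137Cs IR (10 Gy or indicated doses) and lysed at indicated times. Where used, 100 nM olaparib was added 1 h […]. Lysis on ice in NETN-100 (20 mM Tris-HCl pH 8.0, 100 mM NaCl, 1 mM EDTA, 0.5% NP-40). Soluble fractions were immunoprecipitated and western blotted with the indicated antibodies (e.g., anti-PAR, pATM, pCHK2, pSQpTQ). Triplicates.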

[5] = tested on: early activation of ATM; test: Western blot of pATM; type: cell-based; conditions: after IR, cells pretreated with olaparib
Outline: as §2

[6] = tested on: early phosphorylation of 53BP1; test: IP/Western blot of 53BP1 phosphorylation after IR; type: cell-based; conditions: cells pretreated with olaparib, then irradiated
Outline: as §2

[7] = tested on: G2/M checkpoint; test: G2/M checkpoints assay, phospho-histone H3 flow cytometry; type: cell-based; conditions: olaparib treatment
Outline: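 Stable cells expressing siRNA-resistant Flag-tagged wild-type NBS1 were pretreated with or without olaparib, then given 0 or 2 Gy IR with 1 h recovery. Cells fixed in 70% ethanol and stained with rabbit anti-phospho-histone H3 (Ser10) plus FITC anti-rabbit secondary. RNase A treatment and propidium iodide staining followed. pH3-positive fraction measured by flow cytometry.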

[8] = tested on: early DNA damage repair in U2OS cells; test: Neutral comet assay; type: cell-based; conditions: 4 Gy IR, olaparib treatment
[9] = tested on: recruitment of PNKP to DNA damage sites; test: Laser microirradiation, relocation of PNKP; type: cell-based
Outline: as §1

[10] = tested on: recruitment of DNA Ligase4 to DNA damage sites; test: Laser microirradiation, relocation of Ligase4; type: cell-based; conditions: olaparib treatment; Supplemental Fig. 10B
Outline: as §1

[11] = tested on: recruitment of XRCC1 to DNA damage sites; test: Laser microirradiation, relocation of XRCC1; type: cell-based; conditions: olaparib treatment; Supplemental Fig. 10C
Outline: as §1

[12] = tested on: wild-type or H2AX−/− MEFs; test: Colony formation assay after IR; type: cell-based, mouse; conditions: 100 nM olaparib, low dose of IR
Outline: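 500 wild-type or H2AX−/− MEFs seeded per well, then given graded 137Cs IR doses with or without 100 nM olaparib present in the medium throughout culture. After 7 d, cells fixed and crystal violet-stained; colonies of >50 cells counted. Triplicates, mean ± SD, Student's t-test.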

[13] = tested on: recruitment of NBS1 to DNA damage sites; test: Laser microirradiation, relocation of NBS1-GFP in U2OS cells; type: cell-based; conditions: 10 μM wortmannin 1 h before laser microirradiation
Outline: as §1

[14] = target: T1, FHA domain of RNF8 (Homo sapiens, UniProt O76064); test: Interaction with RNF8 FHA domain; type: binding; conditions: Supplemental Fig. 3
T1 sequence (O76064 38-92 limits assumed): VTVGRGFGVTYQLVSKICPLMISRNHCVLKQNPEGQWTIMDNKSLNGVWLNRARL
Outline: (§3)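 Recombinant domains expressed in E. coli, or by baculovirus for NBS1 FHA+BRCT (C-terminal GST), and purified. ITC at 16°C: protein at 20∼60 μM final in 10 mM Na2HPO4 (pH 7.5), 100 mM NaCl. Syringe ligand (PAR, ADP-ribose or iso-ADP-ribose) at 150∼750 μM final in the same buffer, with PAR counted as ADP-ribose units. 0.4 μL preinjection, then 19 × 2 μL injections at 120 sec, 1000 rpm. Isotherms integrated and fitted.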

[15] = target: FHA domain of CHK2 (Homo sapiens, UniProt O96017); test: Interaction with CHK2 FHA domain; type: binding; conditions: Supplemental Fig. 3
Sequence of FHA domain of CHK2 (O96017 113-175 limits assumed): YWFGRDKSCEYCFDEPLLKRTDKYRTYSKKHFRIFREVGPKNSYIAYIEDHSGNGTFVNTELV
Outline: as §3

[16] = target: T2, BRCT domain of MDC1 (Homo sapiens, UniProt Q14676); test: Affinity of MDC1 BRCT domain with PAR; type: binding
T2 sequence (Q14676 1891-2089 limits assumed): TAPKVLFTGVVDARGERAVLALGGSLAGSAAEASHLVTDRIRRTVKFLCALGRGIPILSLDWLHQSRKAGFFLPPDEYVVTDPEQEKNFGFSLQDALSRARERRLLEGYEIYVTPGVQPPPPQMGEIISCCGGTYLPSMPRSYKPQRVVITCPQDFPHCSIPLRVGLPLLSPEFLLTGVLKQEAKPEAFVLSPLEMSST
Outline: as §3

[17] = target: BRCT domain of BRCA1 (Homo sapiens, UniProt P38398); test: Affinity of BRCA1 BRCT domain with PAR; type: binding
Sequence of BRCT domain of BRCA1 (P38398 1646-1859 limits assumed): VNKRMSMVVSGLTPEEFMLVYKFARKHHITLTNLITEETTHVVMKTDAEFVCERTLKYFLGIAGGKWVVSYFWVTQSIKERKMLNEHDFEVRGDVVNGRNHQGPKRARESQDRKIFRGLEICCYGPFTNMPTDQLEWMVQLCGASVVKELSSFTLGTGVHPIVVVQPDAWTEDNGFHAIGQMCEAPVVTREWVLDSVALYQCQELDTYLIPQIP
Outline: as §3

[18] = target: XRCC1 (amino acids 379–400) peptide (Homo sapiens, UniProt P18887); test: Dot blot, pull-down or ITC with XRCC1 peptide; type: binding; conditions: pull-down, or ITC assay, data not shown
Sequence of XRCC1 (amino acids 379–400) peptide (P18887 379-400 limits assumed): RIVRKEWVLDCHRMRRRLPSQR

Compound: O=C(OC[C@H]1O[C@@H](OC(=O)c2cc(O)c(O)c(OC(=O)c3cc(O)c(O)c(O)c3)c2)[C@H](OC(=O)c2cc(O)c(O)c(OC(=O)c3cc(O)c(O)c(O)c3)c2)[C@@H](OC(=O)c2cc(O)c(O)c(OC(=O)c3cc(O)c(O)c(O)c3)c2)[C@@H]1OC(=O)c1cc(O)c(O)c(OC(=O)c2cc(O)c(O)c(O)c2)c1)c1cc(O)c(O)c(OC(=O)c2cc(O)c(O)c(O)c2)c1 [GLTN, gallotannin]
half-life of PAR at DNA damage sites [1]: significantly prolonged | retention of NBS1 R28A mutant at DNA damage sites ([2]; GLTN treatment): stabilized NBS1 at DNA damage sites

Compound: O=C(c1cc(Cc2n[nH]c(=O)c3ccccc23)ccc1F)N1CCN(C(=O)C2CC2)CC1 [olaparib]
recruitment of NBS1 to DNA damage sites ([3]; H2AX−/− cells): abolished both the fast recruitment and slow accumulation of NBS1 | relocation of NBS1 to DNA damage sites ([3]; MDC1−/− cells): abolished the relocation of NBS1 | recruitment of NBS1 to DNA damage sites ([3]; wild-type MEFs): abolished the early recruitment of NBS1 | in vivo interaction of FHA/BRCT domain-containing proteins with PAR [4]: no longer interacted with PAR in vivo | early activation of ATM [5]: impaired | early phosphorylation of 53BP1 [6]: clearly suppressed | arrest at the G2/M boundary after IR [7]: could not be fully arrested at the G2/M boundary | DNA damage repair (comet assay tail moment) [8]: significantly impaired | early recruitment of PNKP to DNA damage sites ([9]; olaparib treatment, Supplemental Fig. 9A): impaired the early recruitment | early recruitment of DNA Ligase4 to DNA damage sites [10]: impaired the early recruitment | fast recruitment of XRCC1 to DNA damage sites [11]: abolished fast recruitment | sensitivity to IR-induced DNA damage (colony formation) ([12]; H2AX−/− MEFs): hypersensitive | sensitivity to IR-induced DNA damage (colony formation) ([12]; wild-type MEFs): could still be resistant | recruitment of NBS1 R28A mutant to DNA damage sites ([2]; olaparib treatment): abolished the recruitment of NBS1

Compound: COC[C@H]1OC(=O)c2coc3c2[C@@]1(C)C1=C(C3=O)[C@@H]2CCC(=O)[C@@]2(C)C[C@H]1OC(C)=O [wortmannin]
recruitment of NBS1 to DNA damage sites [13]: could still be recruited | retention of PNKP at DNA damage sites ([9]; wortmannin treatment, Supplemental Fig. 9D): significantly impaired

interaction with the FHA domain [14]: failed to interact | interaction with the FHA domain [15]: failed to interact | affinity with PAR [16]: do not have the affinity | affinity with PAR [17]: do not have the affinity | binding between the peptide and PAR [18]: did not detect any binding
Compound: poly(ADP-ribose) [PAR]
